Activity calls are given as the source filed them. No cut-off for these calls is given here.
Legend:
[1] = target: T1, Peroxisome proliferator-activated receptor alpha (Homo sapiens) (UniProt Q07869); assay: Agonist activity at human PPARalpha transfected in HEK293 cells assessed as relative luciferase unit at 50 uM measured after 16 hrs by luciferase reporter gene assay; assay type: cell-based; details: filed as agonist
T1 sequence (whole entry): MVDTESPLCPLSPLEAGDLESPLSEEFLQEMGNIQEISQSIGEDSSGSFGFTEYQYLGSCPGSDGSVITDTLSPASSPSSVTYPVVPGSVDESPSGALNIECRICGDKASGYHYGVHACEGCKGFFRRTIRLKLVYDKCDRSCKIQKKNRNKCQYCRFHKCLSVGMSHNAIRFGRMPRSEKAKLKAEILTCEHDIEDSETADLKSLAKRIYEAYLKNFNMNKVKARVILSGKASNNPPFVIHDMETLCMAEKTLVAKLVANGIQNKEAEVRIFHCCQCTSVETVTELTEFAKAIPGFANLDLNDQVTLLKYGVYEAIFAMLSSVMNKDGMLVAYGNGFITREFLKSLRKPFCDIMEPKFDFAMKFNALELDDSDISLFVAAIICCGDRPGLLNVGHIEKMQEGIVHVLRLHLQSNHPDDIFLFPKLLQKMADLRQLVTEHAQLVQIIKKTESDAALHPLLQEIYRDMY
Method in brief: (§1)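 GAL4-hPPAR (α or γ) plus UAS-luciferase and β-galactosidase transiently co-transfected into HEK293 cells, then treated with 50 μM compound for 16 h. RLU = luciferase/β-galactosidase × time, vehicle (DMSO) set to 1. Mean ± SD, N = 3; one-way ANOVA with Holm–Šidák vs vehicle.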

[2] = tested on: Hepatocyte; assay: Cytotoxicity against mouse primary hepatocytes at 25 uM by MTT assay; assay type: toxicity, cell-based; details: 264 h, time 11 day
[3] = target: T2, Peroxisome proliferator-activated receptor gamma (Homo sapiens) (UniProt P37231); assay: Agonist activity at human PPARgamma transfected in HEK293 cells assessed as relative luciferase unit at 50 uM measured after 16 hrs by luciferase reporter gene assay; assay type: cell-based; details: filed as agonist; method in brief: as §1
T2 sequence (whole entry): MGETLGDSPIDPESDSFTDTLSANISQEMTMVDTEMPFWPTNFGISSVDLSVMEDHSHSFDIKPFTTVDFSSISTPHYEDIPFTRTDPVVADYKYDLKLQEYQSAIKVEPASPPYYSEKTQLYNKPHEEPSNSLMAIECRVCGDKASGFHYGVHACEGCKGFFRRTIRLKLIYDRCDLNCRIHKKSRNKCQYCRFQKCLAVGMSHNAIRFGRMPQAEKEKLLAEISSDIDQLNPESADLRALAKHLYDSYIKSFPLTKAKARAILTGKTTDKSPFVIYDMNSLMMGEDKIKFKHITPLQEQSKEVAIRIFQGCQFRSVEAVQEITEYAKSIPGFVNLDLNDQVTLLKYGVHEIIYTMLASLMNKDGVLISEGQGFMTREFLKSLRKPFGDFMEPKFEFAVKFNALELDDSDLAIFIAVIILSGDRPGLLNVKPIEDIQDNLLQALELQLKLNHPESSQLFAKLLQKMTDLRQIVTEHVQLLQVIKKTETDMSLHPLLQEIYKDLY

[4] = target: T3, Peroxisome proliferator-activated receptor alpha (Homo sapiens, UniProt Q07869); assay: Agonist activity at human PPARalpha expressed in HEK293 cells by luciferase/beta-galactosidase reporter gene assay; assay type: cell-based
T3 sequence (Q07869 whole entry): T1 sequence (whole entry)
Method in brief: (§2)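 HEK293 cells in charcoal-stripped FBS, calcium phosphate co-transfected with GAL4-hPPAR LBD fusion, UAS-luciferase and β-galactosidase. Ligand added 6–8 h post transfection, full dose–response, harvested 14–16 h later. Luciferase normalized to β-galactosidase.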

[5] = target: T4, Peroxisome proliferator-activated receptor gamma (Homo sapiens, UniProt P37231); assay: Agonist activity at human PPARgamma expressed in HEK293 cells by luciferase/beta-galactosidase reporter gene assay; assay type: cell-based; method in brief: as §2
T4 sequence (P37231 whole entry): T2 sequence (whole entry)

[6] = target: T2, Peroxisome proliferator-activated receptor gamma (Homo sapiens); assay: Agonist activity at human PPARgamma expressed in HEK293 cells assessed as maximal activity by luciferase/beta-galactosidase reporter gene assay relative to rosiglitazone; assay type: cell-based; details: filed as agonist; method in brief: as §2
[7] = target: T5, Peroxisome proliferator-activated receptor delta (Homo sapiens) (UniProt Q03181); details: HEK293, filed as agonist
T5 sequence (whole entry): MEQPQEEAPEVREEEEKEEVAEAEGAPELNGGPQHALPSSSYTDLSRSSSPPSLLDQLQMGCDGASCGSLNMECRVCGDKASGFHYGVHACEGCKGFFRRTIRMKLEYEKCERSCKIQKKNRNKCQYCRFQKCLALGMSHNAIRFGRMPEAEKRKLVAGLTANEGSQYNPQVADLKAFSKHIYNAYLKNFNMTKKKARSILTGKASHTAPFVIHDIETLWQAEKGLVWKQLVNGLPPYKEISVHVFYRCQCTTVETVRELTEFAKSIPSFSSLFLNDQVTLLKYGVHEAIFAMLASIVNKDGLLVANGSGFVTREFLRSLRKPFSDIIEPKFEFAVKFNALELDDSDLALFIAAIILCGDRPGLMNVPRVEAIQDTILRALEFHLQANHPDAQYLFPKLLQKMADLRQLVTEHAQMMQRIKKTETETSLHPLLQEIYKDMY

[8] = target: T6, Peroxisome proliferator-activated receptor alpha (Mus musculus) (UniProt P23204); assay: Agonist activity at human PPARalpha in mouse hepatocytes assessed as induction of fabp1 mRNA expression at 50 uM incubated for 16 hrs by quantitative real-time PCR analysis; assay type: cell-based; details: Hepatocyte, filed as agonist
T6 sequence (whole entry): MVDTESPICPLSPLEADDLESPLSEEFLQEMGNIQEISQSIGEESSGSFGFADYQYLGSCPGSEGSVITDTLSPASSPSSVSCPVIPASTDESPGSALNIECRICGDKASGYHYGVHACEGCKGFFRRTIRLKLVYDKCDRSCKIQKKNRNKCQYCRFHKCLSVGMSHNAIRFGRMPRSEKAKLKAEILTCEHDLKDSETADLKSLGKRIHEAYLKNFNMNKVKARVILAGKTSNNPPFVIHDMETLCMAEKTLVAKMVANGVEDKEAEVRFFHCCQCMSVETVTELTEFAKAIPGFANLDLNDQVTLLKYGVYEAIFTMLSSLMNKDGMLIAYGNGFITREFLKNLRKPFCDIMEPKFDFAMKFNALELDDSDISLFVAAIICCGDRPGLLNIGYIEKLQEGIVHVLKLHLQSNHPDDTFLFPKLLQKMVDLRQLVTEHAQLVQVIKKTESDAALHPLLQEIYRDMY
Method in brief: (§3)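 Collagenase-perfused mouse primary hepatocytes from WT mice, plated 2 h in attachment medium, overnight in M199 with 5% charcoal-stripped FBS and 1 nM insulin. Treated next day in serum-free M199 with 50 μM compound for 16 h. RNA qPCR (SYBR Green), comparative Ct method.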

[9] = tested on: HEK293; assay: Cytotoxicity against HEK293 cells at 25 uM by MTT assay; assay type: toxicity, cell-based; details: human, hek293, 264 h, time 11 day
Method in brief: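 MTT assay in HEK293 cells with compounds dosed at 25 μM.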

[10] = target: T6, Peroxisome proliferator-activated receptor alpha (Mus musculus); assay: Agonist activity at human PPARalpha in mouse hepatocytes assessed as induction of Pdk4 mRNA expression at 50 uM incubated for 16 hrs by quantitative real-time PCR analysis; assay type: cell-based; details: Hepatocyte, filed as agonist; method in brief: as §3
[11] = target: T1, Peroxisome proliferator-activated receptor alpha (Homo sapiens); assay: Agonist activity at human PPARalpha expressed in HEK293 cells assessed as maximal activity by luciferase/beta-galactosidase reporter gene assay relative to GW7647; assay type: cell-based; method in brief: as §2
[12] = target: T6, Peroxisome proliferator-activated receptor alpha (Mus musculus); assay: Agonist activity at human PPARalpha in mouse hepatocytes assessed as induction of Fgf21 mRNA expression at 50 uM incubated for 16 hrs by quantitative real-time PCR analysis; assay type: cell-based; details: Hepatocyte, filed as agonist; method in brief: as §3

CCCCCCCCCCCCCCCc1cccc(OCC(=O)O)c1
Activity [1]: Active | Activity [2]: Non-Toxic | Activity [3]: Active | EC50 [4]: 1.1 µM | EC50 [5]: 3.7 µM | Emax [6]: > 90% | EC50 [7]: 10 µM | Activity [8]: Active | Activity [9]: Toxic | Activity [10]: Active | Emax [11]: 30% | Activity [12]: Active

Source: ChEMBL document CHEMBL5154715, “Phenolic Lipids Derived from Cashew Nut Shell Liquid to Treat Metabolic Diseases” (J Med Chem, 2022)
